According to ChEMBL document CHEMBL1158998, “Studies on iridoids of tissue cultures of Penstemon serrulatus: isolation and their antiproliferative properties” (J Nat Prod, 1992):

What was measured:
[1] = Antiproliferative activity against BALB/c mouse splenocytes assessed as inhibition of [3H]thymidine incorporation into DNA at 1 uM after 24 hrs […] relative to control; format: cell-based, Splenocyte
In short: (§1)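 Spleens from male BALB/c mice (5–6 weeks) were teased into single cells in RPMI-1640 with 20 mM Hepes (pH 7.35) and checked by trypan blue. After 30 min preincubation, 10^6 cells/ml were held in medium with 15% FCS, with compound dissolved in medium. Incubation was at 37° in air-CO₂ (95:5). [³H]-thymidine (2 μCi/ml) was added after 1 h and the run stopped 24 h later. Read-out is cpm/10^6 cells; % inhibition = [1 − cpm treated/cpm control]×100; Student's t-test.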

[2] = Antiproliferative activity against BALB/c mouse splenocytes assessed as inhibition of [3H]thymidine incorporation into DNA at 10 uM after 24 hrs […] relative to control; format: cell-based, Splenocyte; in short: as §1
[3] = Antiproliferative activity against BALB/c mouse splenocytes assessed as inhibition of [3H]thymidine incorporation into DNA at 100 uM after 24 hrs […] relative to control; format: cell-based, Splenocyte; in short: as §1
[4] = Antiproliferative activity against Syrian hamster hepatoma cells assessed as inhibition of [3H]thymidine incorporation into DNA at 10 uM after 24 hrs […] relative to control; format: functional; settings: Mesocricetus auratus
In short: (§2)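 Hepatoma was raised in Syrian hamsters by s.c. Kirkman-Robbins hepatoma pulp. Tumour cells were freed mechanically and with 0.4% collagenase plus 0.2% trypsin (>95% viable). After 30 min preincubation, 0.5×10^6 cells/ml were held in RPMI-1640 with 15% FCS and compound in medium at 37°, air-CO₂ (95:5). [³H]-thymidine (2 μCi/ml) was added at 1 h and incubation ended 24 h later. Read-out is cpm/10^6 cells; % inhibition vs control; Student's t-test.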

[5] = Antiproliferative activity against Syrian hamster hepatoma cells assessed as inhibition of [3H]thymidine incorporation into DNA at 100 uM after 24 hrs […] relative to control; format: functional; settings: Mesocricetus auratus; in short: as §2

| SMILES | inhibition at 24 h, 1 µM [1] | inhibition at 24 h, 10 µM [2] | inhibition at 24 h, 100 µM [3] | inhibition at 10 µM [4] | inhibition at 100 µM [5] |
| --- | --- | --- | --- | --- | --- |
| CC(C)CC(=O)O[C@@H]1OC=C(CO[C@@H]2O[C@H](CO)[C@@H](O)[C@H](O)[C@H]2O)[C@@H]2CC=C(CO)[C@@H]12 | 4% | 24% | 59% | 12% | 69% |
| C=C1[C@H]2[C@H](OC(=O)CC(C)C)OC=C(CO[C@@H]3O[C@H](CO)[C@@H](O)[C@H](O)[C@H]3O)[C@@H]2C[C@@H]1O | 9% | 16% | 45% | 18% | 75% |
| CC(C)CC(=O)O[C@@H]1OC=C(CO)[C@@H]2CC=C(CO)[C@@H]12 | 15% | 25% | 60% |  |  |
